These results are taken from ChEMBL document CHEMBL1143109, “Discovery of novel orally active ureido NPY Y5 receptor antagonists” (Bioorg Med Chem Lett, 2008).

The structures appear in SMILES notation.

For one assay, the target named is Neuropeptide Y receptor type 5 (Homo sapiens, UniProt Q15761). Nature of the assay: Displacement of [125]PYY from human chimeric NPY Y5 receptor expressed in CHOK1 cells. It is filed as cell-based. The settings on record: cho-k1. In a few lines: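 Binding to human chimeric Y5 receptor expressed in CHO-K1 cells; Ki values are the average of two determinations.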
Chain of Neuropeptide Y receptor type 5 (Q15761 whole entry, looked up): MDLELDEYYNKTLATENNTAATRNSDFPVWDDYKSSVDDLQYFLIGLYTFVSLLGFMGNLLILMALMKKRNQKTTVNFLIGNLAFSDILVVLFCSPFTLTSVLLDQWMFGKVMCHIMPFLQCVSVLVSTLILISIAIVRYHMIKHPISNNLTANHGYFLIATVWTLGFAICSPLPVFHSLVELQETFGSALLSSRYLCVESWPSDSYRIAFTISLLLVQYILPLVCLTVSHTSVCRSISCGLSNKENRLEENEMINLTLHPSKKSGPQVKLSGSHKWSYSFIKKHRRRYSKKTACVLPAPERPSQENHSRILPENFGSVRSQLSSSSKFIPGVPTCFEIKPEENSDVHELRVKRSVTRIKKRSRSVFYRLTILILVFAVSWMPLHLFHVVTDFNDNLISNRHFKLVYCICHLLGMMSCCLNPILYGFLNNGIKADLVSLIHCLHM
On to `CC(=O)N1CCC(N(C)C(=O)N[C@H]2CC[C@H](c3ccccc3)CC2)CC1`, for which the Ki stood at 59 nM. `CN(C(=O)NC1CCN(c2cccc(C#N)c2)CC1)C1CCN(S(C)(=O)=O)CC1` returned a Ki of 27 nM.

`CN(C(=O)NC1CCN(c2ccccc2)CC1)C1CCN(S(C)(=O)=O)CC1` displayed a Ki of 303 nM. On the same count and under the same terms, the value for `CN(C(=O)NC1CCN(c2ccc(Cl)cc2)CC1)C1CCN(S(C)(=O)=O)CC1` was 130 nM; that for `CN(C(=O)NC1CCN(c2ccc(F)c(F)c2)CC1)C1CCN(S(C)(=O)=O)CC1` was 312 nM; that for `CC(=O)c1cccc(N2CCC(NC(=O)N(C)C3CCN(S(C)(=O)=O)CC3)CC2)c1` was 164 nM. `CN(C(=O)NC1CCN(c2cccc(Br)c2)CC1)C1CCN(S(C)(=O)=O)CC1` gave a Ki of 8.8 nM. `CN(C(=O)NC1CCN(c2ccc(Br)cc2)CC1)C1CCN(S(C)(=O)=O)CC1` displayed a Ki of 819 nM.

Compound `CCCC(=O)N1CCC(N(C)C(=O)N[C@H]2CC[C@H](c3cc(F)cc(F)c3)CC2)CC1` (stereo in doubt; 21e) came in with a Ki of 2 nM. On the same count and under the same terms, the value for `CN(C(=O)N[C@H]1CC[C@@H](c2ccccc2)CC1)C1CCN(S(C)(=O)=O)CC1` was 500 nM; that for `CN(C(=O)NC1CCN(c2ccc(F)c(Cl)c2)CC1)C1CCN(S(C)(=O)=O)CC1` was 160 nM; that for `CN(C(=O)NC1CCN(c2cccc(F)c2)CC1)C1CCN(S(C)(=O)=O)CC1` was 35 nM. On the same count and under the same terms, the value for `CC(=O)N1CCC(N(C)C(=O)N[C@H]2CC[C@@H](c3ccccc3)CC2)CC1` was greater than 1000 nM.

For the compound `CN(C(=O)Nc1ccc(-c2cc(F)cc(F)c2)cc1)C1CCN(S(C)(=O)=O)CC1`, affinity was put at a Ki of 0.4 nM. As to `Cc1cccc(N2CCC(NC(=O)N(C)C3CCN(S(C)(=O)=O)CC3)CC2)c1`, the Ki was 20 nM. Same read-out and setting: the value for `CCC(=O)N1CCC(N(C)C(=O)NC2CCN(c3cc(F)cc(F)c3)CC2)CC1` was 6.3 nM; that for `CN(C(=O)N[C@H]1CC[C@H](c2cc(F)cc(F)c2)CC1)C1CCN(S(C)(=O)=O)CC1` was 1.2 nM; that for `CN(C(=O)NC1CCN(c2ccc(Cl)c(Cl)c2)CC1)C1CCN(S(C)(=O)=O)CC1` was 48 nM. Still for that read-out and setting: the value for `CN(C(=O)NC1CCN(c2cccc(Cl)c2)CC1)C1CCN(S(C)(=O)=O)CC1` was 13 nM. Same read-out and setting: the value for `CN(C(=O)N[C@H]1CC[C@H](c2ccccc2)CC1)C1CCN(S(C)(=O)=O)CC1` was 52 nM. In turn, `CC(=O)N1CCC(N(C)C(=O)NC2CCN(c3cc(F)cc(F)c3)CC2)CC1` displayed a Ki of 7.4 nM.

Compound `CCS(=O)(=O)N1CCC(N(C)C(=O)NC2CCN(c3cc(F)cc(F)c3)CC2)CC1` yielded a Ki of 2.8 nM. On the same count and under the same terms, the value for `CC(C)S(=O)(=O)N1CCC(N(C)C(=O)NC2CCN(c3cc(F)cc(F)c3)CC2)CC1` was 3.2 nM; that for `CCCC(=O)N1CCC(N(C)C(=O)NC2CCN(c3cc(F)cc(F)c3)CC2)CC1` was 5.9 nM; that for `CCC(=O)N1CCC(N(C)C(=O)N[C@H]2CC[C@H](c3cc(F)cc(F)c3)CC2)CC1` was 1.5 nM. The same measure, in the same setting: the value for `CCCS(=O)(=O)N1CCC(N(C)C(=O)NC2CCN(c3cc(F)cc(F)c3)CC2)CC1` was 3.4 nM. With `CN(C(=O)NC1CCN(c2cccnc2)CC1)C1CCN(S(C)(=O)=O)CC1`, the affinity corresponds to a Ki of 405 nM. As for `CN(C(=O)NC1CCN(c2ccc(F)cc2)CC1)C1CCN(S(C)(=O)=O)CC1`, the Ki was 799 nM.

Turning to `Cc1ccccc1N1CCC(NC(=O)N(C)C2CCN(S(C)(=O)=O)CC2)CC1`, the Ki was determined as 52 nM.

With `CCS(=O)(=O)N1CCC(N(C)C(=O)N[C@H]2CC[C@H](c3cc(F)cc(F)c3)CC2)CC1`, the Ki was 0.75 nM. Compound `CN(C(=O)NC1CCN(c2cc(F)cc(F)c2)CC1)C1CCN(S(C)(=O)=O)CC1` gave a Ki of 3.2 nM. On the same count and under the same terms, the value for `CN(C(=O)NC1CCN(c2ccccc2F)CC1)C1CCN(S(C)(=O)=O)CC1` was 88 nM; that for `CN(C(=O)NC1CCN(c2cc(Cl)cc(Cl)c2)CC1)C1CCN(S(C)(=O)=O)CC1` was 1.1 nM; that for `COc1cccc(N2CCC(NC(=O)N(C)C3CCN(S(C)(=O)=O)CC3)CC2)c1` was 311 nM.

As for `CCCC(=O)N1CCC(N(C)C(=O)N[C@H]2CC[C@H](c3cc(F)cc(F)c3)CC2)CC1` (stereo in doubt; 21h), the Ki came to 2.4 nM.

`CC(C)C(=O)N1CCC(N(C)C(=O)NC2CCN(c3cc(F)cc(F)c3)CC2)CC1` showed a Ki of 2.6 nM.

In the next assay the target is T1, Neuropeptide Y receptor type 5 (Rattus norvegicus) (UniProt Q63634).
T1 sequence (whole entry): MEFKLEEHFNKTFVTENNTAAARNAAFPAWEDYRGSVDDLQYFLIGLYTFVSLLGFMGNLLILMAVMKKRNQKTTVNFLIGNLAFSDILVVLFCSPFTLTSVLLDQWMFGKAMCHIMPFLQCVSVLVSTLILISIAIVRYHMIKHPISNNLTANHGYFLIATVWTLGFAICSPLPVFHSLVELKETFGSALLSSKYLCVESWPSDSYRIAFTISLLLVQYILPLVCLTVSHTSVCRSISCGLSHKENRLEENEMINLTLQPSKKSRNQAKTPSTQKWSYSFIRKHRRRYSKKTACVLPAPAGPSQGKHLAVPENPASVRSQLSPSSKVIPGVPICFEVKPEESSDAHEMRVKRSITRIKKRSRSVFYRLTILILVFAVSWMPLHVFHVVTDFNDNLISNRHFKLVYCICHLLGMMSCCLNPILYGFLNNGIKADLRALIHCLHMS
Nature of the assay: Antagonist activity at rat NPY Y5 receptor expressed in HEK293 cells assessed as inhibition of forskolin-stimulated cAMP production.
Conditions: not given
It is filed as functional, cell-based. Put shortly: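 HEK293 cells expressing rat NPY Y5 receptor. Functional antagonism measured as the ability to overcome NPY inhibition of forskolin-stimulated cAMP production; reported as Kb.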
For `CN(C(=O)Nc1ccc(-c2cc(F)cc(F)c2)cc1)C1CCN(S(C)(=O)=O)CC1`, the Kb amounted to 0.4 nM.

A further assay has as its system Rattus norvegicus. Put plainly: Blockade of D-Trp[34]-NPY-induced food intake in po dosed rat. It counts as functional.
Conditions: not given
With `CN(C(=O)Nc1ccc(-c2cc(F)cc(F)c2)cc1)C1CCN(S(C)(=O)=O)CC1`, it took a dose of 0.4 mg/kg to reach the 50% effect level (ED50).

The Ki is the equilibrium dissociation constant of an inhibitor or competing ligand from its target. A lower Ki goes with tighter binding. Broadly, the Kb is the affinity of an antagonist, worked out from how it opposes an agonist. As usually defined, the ED50 is the dose at which the effect has come halfway, by size or by number of responders. Higher therefore signals weaker potency.
